Test results from ChEMBL document CHEMBL3751708, “Structure guided design of potential inhibitors of human calcium-calmodulin dependent protein kinase IV containing pyrimidine scaffold” (Bioorg Med Chem Lett, 2016).

Assays:
[1] = Cytotoxicity against human HuH7 cells after 48 hrs by MTT assay; format: functional, cell-based; settings: Huh-7, 48 h
Summary of the method: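 Exponentially growing HuH7 hepatoma cells at 7000 per well, triplicates, dosed the next day with inhibitors at 5-150 μM for 48 h; curcumin served as positive control. MTT was then added in fresh DMEM for 4-5 h at 37 °C, and formazan was dissolved in DMSO and read at 570 nm. IC50 was derived from percent viability; three independent experiments, mean ± S.D.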

[2] = test system: HEK293; experiment: Cytotoxicity against human HEK293 cells after 48 hrs by MTT assay; format: cell-based; settings: HEK293, 48 h
[3] = target: T1, Calcium/calmodulin-dependent protein kinase type IV (Homo sapiens) (UniProt Q16566); experiment: Binding affinity to human CAMK4 at pH 7.4 by fluorescence emission spectra analysis
T1 sequence (whole entry): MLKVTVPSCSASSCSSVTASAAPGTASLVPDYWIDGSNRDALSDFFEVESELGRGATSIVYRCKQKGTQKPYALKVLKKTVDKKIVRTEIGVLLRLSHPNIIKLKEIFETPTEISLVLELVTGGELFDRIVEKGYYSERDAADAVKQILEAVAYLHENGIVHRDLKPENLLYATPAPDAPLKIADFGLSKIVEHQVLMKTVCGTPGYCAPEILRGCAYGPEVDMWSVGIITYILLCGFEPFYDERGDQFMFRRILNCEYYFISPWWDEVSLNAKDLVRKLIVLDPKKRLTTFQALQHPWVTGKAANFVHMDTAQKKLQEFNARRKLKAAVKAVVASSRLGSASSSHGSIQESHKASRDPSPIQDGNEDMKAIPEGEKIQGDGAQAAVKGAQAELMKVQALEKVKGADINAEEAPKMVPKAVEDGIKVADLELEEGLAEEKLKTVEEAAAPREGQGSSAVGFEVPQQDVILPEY
Summary of the method: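 Recombinant CAMKIV kinase domain at 4 μM in 50 mM phosphate pH 7.4 with 150 mM NaCl, 25 °C. Titrated from a 1.0 mM ligand stock up to 132 μM final. Ligands were diluted from DMSO stock and dialyzed in buffer beforehand. Excitation at 280 nm, tryptophan emission read over 300-400 nm. Ka and n taken from a modified Stern–Volmer plot; three measurements.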

[4] = test system: HEK293; experiment: Cytotoxicity against human HEK293 cells up to 50 uM after 48 hrs by MTT assay; format: cell-based; settings: hek293, 48 h
Summary of the method: (§1)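 HEK293 cells at 7000 per well, triplicates, treated the next day with inhibitors at 5-150 μM for 48 h. MTT was then added to fresh DMEM for 4-5 h at 37 °C. Formazan was dissolved in DMSO and read at 570 nm. Viability given as percent of untreated control.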

[5] = test system: HEK293; experiment: Cytotoxicity against human HEK293 cells up to 25 uM after 48 hrs by MTT assay; format: cell-based; settings: hek293, 48 h; summary of the method: as §1

Row | Kapp [3] | Compound | IC50 [1] | IC50 [2] | Activity [4] | Activity [5]
1 | – | COc1cc(/C=C/C(=O)CC(=O)/C=C/c2ccc(O)c(OC)c2)ccc1O [CURCUMIN] | 48 µM | > 400 µM | – | –
2 | 2.2 ×10⁸ /M | COc1ccc(Nc2cc(N3CCNCC3)ncn2)cc1 | 46 µM | > 400 µM | Non-toxic | –
3 | 1.6 ×10⁵ /M | Nc1cccc(Oc2cc(Oc3cccc4cccnc34)ncn2)c1 | 116 µM | 400 µM | – | Non-toxic
4 | 4.6 ×10⁵ /M | N#Cc1cccnc1N1CCN(c2cc(Oc3cccc4cccnc34)ncn2)CC1 | 104 µM | > 400 µM | – | Non-toxic
